# Calls of active or inactive are those of the source. The calls are words filed in the database; no cut-off is given here.
# How the values were obtained:
# [1] = Cytotoxicity against […] cells after 48 hrs by MTT assay; format: functional, cell-based; conditions: Mus musculus, Ehrlich
# How it was run: (§1)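 Cells grown with 10% FBS, 1% L-glutamine and antibiotics at 37 °C, 5% CO₂. Seeded at 1 × 10⁵ cells/mL and incubated 24 h. Compounds added from DMSO stocks, final DMSO <1%, for 48 h. MTT (2.5 mg/mL) added for 2 h, then OD read at 490 nm. IC50 (50% reduction in OD versus untreated) taken from dose–response curves; three independent determinations.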
# HeLa = test: Cytotoxicity against human HeLa cells after 48 hrs by MTT assay; format: functional, cell-based; how it was run: as §1
# MCF7 = test: Cytotoxicity against human MCF7 cells after 48 hrs by MTT assay; format: functional, cell-based; conditions: MCF7, 48 h; how it was run: as §1
# Mus musculus [2] = test: Protective effect on haemopoietic system in Swiss albino mouse xenografted with […] cells assessed as WBC count at 5 mg/kg, ip qd administered for 9 days measured after 14 days; format: functional, organism-based; parameters: dose 5 mg/kg; conditions: Ehrlich
# How it was run: (§2)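 Swiss albino female mice (8 weeks, n = 10 per group) inoculated ip with EAC cells (0.2 mL of 2 × 10⁶ cells/mouse), then dosed daily for 9 days starting 24 h after inoculation. On day 14, hemoglobin, RBC, WBC and differential leukocyte counts were compared with uninoculated normal and EAC control groups; mean ± SEM.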
# Mus musculus [3] = test: Protective effect on haemopoietic system in Swiss albino mouse xenografted with […] cells assessed as RBC count at 10 mg/kg, ip qd administered for 9 days measured after 14 days; format: functional, organism-based; parameters: dose 10 mg/kg; conditions: Ehrlich; how it was run: as §2
# [4] = Antitumor activity against […] cells xenografted in Swiss albino mouse assessed as increase in life span at 10 mg/kg, ip qd administered for 9 days; format: functional, Ehrlich; conditions: route intraperitoneal
# How it was run: (§3)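 Female Swiss albino mice, 8 weeks old and 20–25 g, received 0.2 mL of 2 × 10⁶ EAC cells/mouse i.p. on day 0. Daily dosing started 24 h later and ran 9 days; controls received sterile saline i.p. After day-14 sacrifice of five per group, mortality was recorded daily for 30 days. MST = (first + last death day)/2; %ILS = [(MST treated/MST control) − 1] × 100.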
# Mus musculus [5] = test: Protective effect on haemopoietic system in Swiss albino mouse xenografted with […] cells assessed as change in hemoglobin level at 5 mg/kg, ip qd administered for 9 days measured after 14 days (reference value: 5.8 +/- 0.7 g%); format: functional, Ehrlich; conditions: route intraperitoneal; how it was run: as §2
# [6] = Antitumor activity against […] cells xenografted in Swiss albino mouse assessed as change in tumor volume at 5 mg/kg, ip qd administered for 9 days measured after 14 days (reference value: 12.1 +/- 0.9 ml); format: functional, Ehrlich; conditions: route intraperitoneal
# Ehrlich [7] = test: Antitumor activity against […] cells xenografted in Swiss albino mouse assessed as viable tumor cell count at 10 mg/kg, ip qd administered for 9 days measured after 14 days by trypan blue assay; format: functional, organism-based; parameters: dose 10 mg/kg
# Mus musculus [8] = test: Protective effect on haemopoietic system in Swiss albino mouse xenografted with […] cells assessed as change in monocytes count at 5 mg/kg, ip qd administered for 9 days measured after 14 days (reference value: 2.4 +/- 0.1 %); format: functional, Ehrlich; conditions: route intraperitoneal; how it was run: as §2
# [9] = Antitumor activity against […] cells xenografted in Swiss albino mouse assessed as increase in life span at 5 mg/kg, ip qd administered for 9 days; format: functional, Ehrlich; conditions: route intraperitoneal; how it was run: as §3
# Ehrlich [10] = test: Antitumor activity against […] cells xenografted in Swiss albino mouse assessed as viable tumor cell count at 5 mg/kg, ip qd administered for 9 days measured after 14 days by trypan blue assay; format: functional, organism-based; parameters: dose 5 mg/kg
# [11] = Antitumor activity against […] cells xenografted in Swiss albino mouse assessed as change in tumor volume at 10 mg/kg, ip qd administered for 9 days measured after 14 days (reference value: 12.1 +/- 0.9 ml); format: functional, Ehrlich; conditions: route intraperitoneal
# [12] = Antitumor activity against […] cells xenografted in Swiss albino mouse assessed as packed cell volume at 10 mg/kg, ip qd administered for 9 days measured after 14 days (reference value: 2.8 +/- 0.5 ml); format: functional, Ehrlich; conditions: route intraperitoneal
# Mus musculus [13] = test: Protective effect on haemopoietic system in Swiss albino mouse xenografted with […] cells assessed as RBC count at 5 mg/kg, ip qd administered for 9 days measured after 14 days; format: functional, organism-based; parameters: dose 5 mg/kg; conditions: Ehrlich; how it was run: as §2
# [14] = Antitumor activity against […] cells xenografted in Swiss albino mouse assessed as mean survival time at 10 mg/kg, ip qd administered for 9 days measured after 14 days (reference value: 13.7+/- 0.4 days); format: functional, Ehrlich; conditions: route intraperitoneal; how it was run: as §3
# Mus musculus [15] = test: Protective effect on haemopoietic system in Swiss albino mouse xenografted with […] cells assessed as WBC count at 10 mg/kg, ip qd administered for 9 days measured after 14 days; format: functional, organism-based; parameters: dose 10 mg/kg; conditions: Ehrlich; how it was run: as §2
# Mus musculus [16] = test: Toxicity in Swiss albino mouse xenografted with human EAC cells assessed as change in body weight at 5 mg/kg, ip qd administered for 9 days measured after 14 days (reference value: 12.2 +/- 0.8 g); format: organism-based, Ehrlich; parameters: dose 5 mg/kg, route intraperitoneal; conditions: in vivo, 336 h
# Mus musculus [17] = test: Protective effect on haemopoietic system in Swiss albino mouse xenografted with […] cells assessed as change in neutrophils count at 10 mg/kg, ip qd administered for 9 days measured after 14 days (reference value: 73 +/- 1.3 %); format: functional, Ehrlich; conditions: route intraperitoneal; how it was run: as §2
# Mus musculus [18] = test: Protective effect on haemopoietic system in Swiss albino mouse xenografted with […] cells assessed as change in neutrophils count at 5 mg/kg, ip qd administered for 9 days measured after 14 days (reference value: 73 +/- 1.3 %); format: functional, Ehrlich; conditions: route intraperitoneal; how it was run: as §2
# Mus musculus [19] = test: Toxicity in Swiss albino mouse xenografted with […] cells assessed as change in body weight at 10 mg/kg, ip qd administered for 9 days measured after 14 days (reference value: 12.2 +/- 0.8 g); format: organism-based, Ehrlich; parameters: dose 10 mg/kg, route intraperitoneal; conditions: in vivo, 336 h
# Mus musculus [20] = test: Reduction in ascetic fluid volume in Swiss albino mouse xenografted with […] cells at 5 to 10 mg/kg, ip qd administered for 9 days measured after 14 days; format: functional, organism-based; conditions: Ehrlich
# [21] = Antitumor activity against […] cells xenografted in Swiss albino mouse assessed as packed cell volume at 5 mg/kg, ip qd administered for 9 days measured after 14 days (reference value: 2.8 +/- 0.5 ml); format: functional, Ehrlich; conditions: route intraperitoneal
# Mus musculus [22] = test: Protective effect on haemopoietic system in Swiss albino mouse xenografted with […] cells assessed as change in monocytes count at 10 mg/kg, ip qd administered for 9 days measured after 14 days (reference value: 2.4 +/- 0.1 %); format: functional, Ehrlich; conditions: route intraperitoneal; how it was run: as §2
# Mus musculus [23] = test: Protective effect on haemopoietic system in Swiss albino mouse xenografted with […] cells assessed as change in lymphocytes count at 5 mg/kg, ip qd administered for 9 days measured after 14 days (reference value: 23 +/- 0.6 %); format: functional, Ehrlich; conditions: route intraperitoneal; how it was run: as §2
# Mus musculus [24] = test: Protective effect on haemopoietic system in Swiss albino mouse xenografted with […] cells assessed as change in hemoglobin level at 10 mg/kg, ip qd administered for 9 days measured after 14 days (reference value: 5.8 +/- 0.7 g%); format: functional, Ehrlich; conditions: route intraperitoneal; how it was run: as §2
# [25] = Antitumor activity against […] cells xenografted in Swiss albino mouse assessed as mean survival time at 5 mg/kg, ip qd administered for 9 days measured after 14 days (reference value: 13.7+/- 0.4 days); format: functional, Ehrlich; conditions: route intraperitoneal; how it was run: as §3
# Mus musculus [26] = test: Protective effect on haemopoietic system in Swiss albino mouse xenografted with […] cells assessed as change in lymphocytes count at 10 mg/kg, ip qd administered for 9 days measured after 14 days (reference value: 23 +/- 0.6 %); format: functional, Ehrlich; conditions: route intraperitoneal; how it was run: as §2
smiles,measurement,setting,value
COc1ccc(C(C2c3onc(C)c3N=C(c3ccccc3)CC2c2ccccc2)C2c3onc(C)c3N=C(c3ccccc3)CC2c2ccccc2)cc1 (centres undefined),IC50,[1],41.9 µg/mL
same,IC50,HeLa,65.9 µg/mL
same,IC50,MCF7,57.3 µg/mL
Cc1noc2c1N=C(c1cccs1)CC(c1ccccc1)C2C(c1ccccc1)C1c2onc(C)c2N=C(c2cccs2)CC1c1ccccc1 (centres undefined),Activity,Mus musculus [2],Active
same,Activity,Mus musculus [3],Active
same,Activity,[4],73.7%
same,Activity,Mus musculus [5],7.3 g%
same,Activity,[6],7.3 mL
same,Activity,Ehrlich [7],Active
same,Activity,Mus musculus [8],1.9%
same,IC50,[1],26.1 µg/mL
same,Activity,[9],29.9%
same,Activity,Ehrlich [10],Active
same,Activity,[11],4.9 mL
same,Activity,[12],1.1 mL
same,Activity,Mus musculus [13],Active
same,MSD,[14],23.8 days
same,Activity,Mus musculus [15],Active
same,Activity,Mus musculus [16],8.3 g
same,Activity,Mus musculus [17],36%
same,Activity,Mus musculus [18],54%
same,IC50,HeLa,28.5 µg/mL
same,Activity,Mus musculus [19],6.7 g
same,Activity,Mus musculus [20],Active
same,Activity,[21],1.8 mL
same,Activity,Mus musculus [22],1.4%
same,Activity,Mus musculus [23],35%
same,Activity,Mus musculus [24],8.5 g%
same,IC50,MCF7,24.1 µg/mL
same,MSD,[25],17.8 days
same,Activity,Mus musculus [26],51%
Cc1noc2c1N=C(c1ccc(Cl)cc1)CC(c1ccccc1)C2C(c1ccccc1)C1c2onc(C)c2N=C(c2ccc(Cl)cc2)CC1c1ccccc1 (centres undefined),IC50,[1],58.5 µg/mL
same,IC50,HeLa,60.2 µg/mL
same,IC50,MCF7,61.1 µg/mL
Cc1noc2c1N=C(c1ccccc1)CC(c1ccccc1)C2C(c1ccccc1)C1c2onc(C)c2N=C(c2ccccc2)CC1c1ccccc1 (centres undefined),IC50,[1],66.5 µg/mL
same,IC50,HeLa,68.7 µg/mL
same,IC50,MCF7,68.9 µg/mL
Cc1noc2c1N=C(c1ccccc1)CC(c1ccccc1)C2C(c1ccc(Cl)cc1)C1c2onc(C)c2N=C(c2ccccc2)CC1c1ccccc1 (centres undefined),IC50,[1],60.4 µg/mL
same,IC50,HeLa,55.9 µg/mL
same,IC50,MCF7,59 µg/mL
COc1ccc(C2CC(c3ccccc3)=Nc3c(C)noc3C2C(c2ccccc2)C2c3onc(C)c3N=C(c3ccccc3)CC2c2ccc(OC)cc2)cc1 (centres undefined),IC50,[1],40.1 µg/mL
same,IC50,HeLa,45.6 µg/mL
same,IC50,MCF7,53.8 µg/mL
Cc1ccc(C2CC(c3ccccc3)=Nc3c(C)noc3C2C(c2ccccc2)C2c3onc(C)c3N=C(c3ccccc3)CC2c2ccc(C)cc2)cc1 (centres undefined),IC50,[1],51.6 µg/mL
same,IC50,HeLa,53.3 µg/mL
same,IC50,MCF7,50.1 µg/mL
Cc1ccc(C2=Nc3c(C)noc3C(C(c3ccccc3)C3c4onc(C)c4N=C(c4ccc(C)cc4)CC3c3ccccc3)C(c3ccccc3)C2)cc1 (centres undefined),IC50,[1],50.1 µg/mL
same,IC50,HeLa,55.1 µg/mL
same,IC50,MCF7,55.9 µg/mL
Cc1noc2c1N=C(c1ccco1)CC(c1ccccc1)C2C(c1ccccc1)C1c2onc(C)c2N=C(c2ccco2)CC1c1ccccc1 (centres undefined),Activity,Mus musculus [2],Active
same,Activity,Mus musculus [3],Active
same,Activity,[4],33.6%
same,Activity,Mus musculus [5],6 g%
same,Activity,[6],11 mL
same,Activity,Ehrlich [7],Active
same,Activity,Mus musculus [8],2.1%
same,IC50,[1],28.9 µg/mL
same,Activity,[9],8.8%
same,Activity,[11],8.5 mL
same,Activity,[12],1.6 mL
same,Activity,Mus musculus [13],Active
same,MSD,[14],18.3 days
same,Activity,Mus musculus [15],Active
same,Activity,Mus musculus [16],10.6 g
same,Activity,Mus musculus [17],49%
same,Activity,Mus musculus [18],63%
same,IC50,HeLa,32.7 µg/mL
same,Activity,Mus musculus [19],9.6 g
same,Activity,Mus musculus [20],Active
same,Activity,[21],2.1 mL
same,Activity,Mus musculus [22],1.7%
same,Activity,Mus musculus [23],29%
same,Activity,Mus musculus [24],7.4 g%
same,IC50,MCF7,35.9 µg/mL
same,MSD,[25],14.9 days
same,Activity,Mus musculus [26],46%
Cc1ccc(C(C2c3onc(C)c3N=C(c3ccccc3)CC2c2ccccc2)C2c3onc(C)c3N=C(c3ccccc3)CC2c2ccccc2)cc1 (centres undefined),IC50,[1],48.2 µg/mL
same,IC50,HeLa,38.4 µg/mL
same,IC50,MCF7,41.9 µg/mL
